# Measurements as given in PubChem BioAssay.
# The source made the active and inactive calls.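 The calls were made as follows, unless noted: active = viability loss from added drug above about 55%, and viability with drug at most 40%, in both replicates (limit read from the data, passing the limit was not always enough); inconclusive = both conditions met in only one replicate; inactive = neither replicate meets both conditions.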
# What was measured:
# [1] = Her2 expression decrease, cell viability multiplex – SKBR3 breast tumor cells, AlphaScreen, ATP viability, primary screen (AID 461;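 active = Her2 level under about 52% in both replicate screens, with viability over 70% of control, limit read from the data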;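 as to Her2 level: lower value means less Her2 protein in the cells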;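 as to viability: percent of carrier control wells set as 100% viability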); conditions: SKBR3 Her2 protein level, 18-24 h, measured here: SKBR3 viability, ATP luminescence, at 10 µM
# [2] = molecular target: Receptor tyrosine-protein kinase erbB-2 (Homo sapiens) (UniProt P04626); experiment: as above; conditions: 18-24 h, at 10 µM, stronger effect = lower value
# [3] = reduced viability of SK-BR-3 breast cancer cells – cell-based, 24 h, human, pilot screen (AID 572;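 active = viability at or below 10% of carrier control in both of two separate runs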;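 also: compound exposure lasted between 18 and 24 h rather than exactly 24 h; 100% = carrier-treated control wells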); conditions: SK-BR-3 viability, CellTiter-Glo luminescence, at 10 µM, stronger effect = lower value
# [4] = HUVEC growth inhibition – cell-based, human, primary screen (AID 575;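 active = viability at or below 30% in both replicate assays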;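 also: 100% = median of untreated cell wells with 0.1% DMSO on each plate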); conditions: HUVEC proliferation, CellTiter-Glo luminescence, 72 h; at 10 µM; stronger effect = lower value
# In short: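 System – primary HUVEC, no more than 12 passages · Medium – Low-serum (2% FBS) EBM, supplemented · Times – 72 h exposure, 37 °C, 5% CO2, 30 min RT equilibration · Measured by – luminescent ATP assay · Read-out – % viability relative to median vehicle-well signal on each plate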
# [5] = H69AR cell proliferation blockers – human, duplicate replicates, primary screen (AID 580;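 active = viability at or under a set limit in both replicates, limit being median viability minus 3 SD, cut at about 48% in these data, passing the limit was not always enough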;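 also: 100% = mean luminescence of untreated wells and 0% = no signal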); conditions: H69AR lung tumor cells viability, ATP luminescence, 72 h; at 10 µM; stronger effect = lower value
# [6] = MRP1 drug-resistance reversers in H69AR cells – cell-based, doxorubicin co-treatment, pilot screen (AID 601); conditions: CellTiter-Glo, 72 h, at 10 µM; for differential viability (reversal): stronger effect = higher value
# [7] = yeast transport mutant growth inhibition pilot in 384-well plates, post-Golgi transport modulator project (AID 636; in the data active = inhibition above about 31%); conditions: absorbance 615 nm, about 18 h, stronger effect = higher value
# [8] = growth suppression of yeast trafficking mutant, preliminary HTS, modulators of trafficking downstream of Golgi apparatus project, 1536-format plate, OD 615 nm (AID 637; in the data active = inhibition above about 30%); conditions: yeast transport mutant growth, absorbance 615 nm, 18 h; stronger effect = higher value
# [9] = H69AR cells + 2 uM doxorubicin, measured here: viability with 2 uM doxorubicin, stronger effect = lower value
# [10] = H69AR cells, compound alone cytotoxicity
# Chain of Receptor tyrosine-protein kinase erbB-2 (Homo sapiens) (P04626 whole entry, looked up): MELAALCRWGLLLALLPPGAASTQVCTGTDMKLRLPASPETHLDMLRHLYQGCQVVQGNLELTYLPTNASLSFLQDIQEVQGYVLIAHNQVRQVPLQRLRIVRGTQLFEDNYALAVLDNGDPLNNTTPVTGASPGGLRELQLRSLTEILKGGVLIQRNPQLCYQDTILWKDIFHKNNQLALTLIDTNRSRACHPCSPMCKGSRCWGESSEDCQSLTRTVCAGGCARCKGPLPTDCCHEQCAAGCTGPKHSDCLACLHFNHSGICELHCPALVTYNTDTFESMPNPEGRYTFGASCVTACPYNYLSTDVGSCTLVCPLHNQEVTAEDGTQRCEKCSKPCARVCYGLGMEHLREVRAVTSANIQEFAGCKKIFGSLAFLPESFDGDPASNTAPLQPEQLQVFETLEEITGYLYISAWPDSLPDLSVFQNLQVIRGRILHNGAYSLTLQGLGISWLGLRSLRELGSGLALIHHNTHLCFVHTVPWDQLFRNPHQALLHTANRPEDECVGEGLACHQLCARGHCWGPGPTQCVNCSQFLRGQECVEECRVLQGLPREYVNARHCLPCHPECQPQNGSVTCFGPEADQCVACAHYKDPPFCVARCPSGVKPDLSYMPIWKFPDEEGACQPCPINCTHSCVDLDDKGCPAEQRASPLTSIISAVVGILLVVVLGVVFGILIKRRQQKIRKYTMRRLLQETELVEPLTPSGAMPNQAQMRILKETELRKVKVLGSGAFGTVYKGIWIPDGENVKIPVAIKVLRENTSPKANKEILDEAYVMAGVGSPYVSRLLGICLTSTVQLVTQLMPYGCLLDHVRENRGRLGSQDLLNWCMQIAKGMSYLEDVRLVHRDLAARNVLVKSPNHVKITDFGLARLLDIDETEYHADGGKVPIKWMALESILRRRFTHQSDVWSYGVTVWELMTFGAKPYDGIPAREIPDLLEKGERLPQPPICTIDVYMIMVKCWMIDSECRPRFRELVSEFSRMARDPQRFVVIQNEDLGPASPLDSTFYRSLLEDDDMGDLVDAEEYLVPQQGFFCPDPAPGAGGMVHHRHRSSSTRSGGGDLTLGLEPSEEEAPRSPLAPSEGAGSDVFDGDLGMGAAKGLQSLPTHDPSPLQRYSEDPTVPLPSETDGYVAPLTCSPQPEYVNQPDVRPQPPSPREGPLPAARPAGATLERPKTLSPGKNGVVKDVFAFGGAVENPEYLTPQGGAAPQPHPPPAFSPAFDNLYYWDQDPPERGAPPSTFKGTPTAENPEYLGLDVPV
Compound,viability [1] [%],Her2 level [2],viability [3],viability [4],viability [5],differential viability (reversal) ([6]; H69AR cells + 2 uM doxorubicin),"viability [6, 9] [%]","viability [6, 10] [%]",inhibition [7],inhibition [8]
O=C(COc1ncnc2ccccc12)NCc1ccc2c(c1)OCO2,100,96% (inactive),100% (inactive),92.8% (inactive),92.6% (inactive),-1.82% (inactive),94.4,92.6,-4.21% (inactive),4.92% (inactive)
CCOC(=O)N1CCN(C(=O)CN(c2ccc(C)cc2)S(=O)(=O)c2c(C)noc2C)CC1,81.5,94% (inactive),81.5% (inactive),106% (inactive),86.1% (inactive),-0.005% (inactive),86.1,86.1,-4.73% (inactive),6.51% (inactive)
CCc1[nH]nc2c1C(c1cccc(OC(=O)N3CCOCC3)c1)C(C#N)=C(N)O2 (stereo not given),133,124% (inactive),133% (inactive),103% (inactive),89.5% (inactive),-9.21% (inactive),98.8,89.5,-3.42% (inactive),0.95% (inactive)
Cc1ccccc1NC(=O)NCCCN1CCN(C2CCCCC2)CC1,102,102% (inactive),102% (inactive),104% (inactive),95.8% (inactive),2.42% (inactive),93.4,95.8,-1.04% (inactive),0.16% (inactive)
CCCCC(=O)Nc1nn(CCC)c2nc3ccccc3cc12,94,92% (inactive),94% (inactive),92.5% (inactive),96.1% (inactive),-5.81% (inactive),102,96.1,-1.97% (inactive),6.23% (inactive)
CN(C)c1nc(SCCOC(=O)c2ccccc2)nc(N(C)C)n1,96,80.5% (inactive),96% (inactive),82.1% (inactive),101% (inactive),16.4% (inactive),85,101,-4.47% (inactive),-2.67% (inactive)
Cc1cnc(SCCc2ccncc2)nc1C,97,109% (inactive),97% (inactive),109% (inactive),86.6% (inactive),9.61% (inactive),76.9,86.6,-2.05% (inactive),5.17% (inactive)
CC1(C)Cc2c(c(-c3ccccc3)nc(N3CCCC3)c2C(N)=O)CO1,106,97.5% (inactive),106% (inactive),92.3% (inactive),87% (inactive),4.6% (inactive),82.4,87,-1.95% (inactive),1.15% (inactive)
COc1cc2c(cc1OC)-c1cc(OCc3cccnc3)nc(=O)n1CC2,92,106% (inactive),92% (inactive),99.7% (inactive),92.9% (inactive),2.05% (inactive),90.8,92.9,-3.73% (inactive),9.19% (inactive)
COc1ccccc1C(=O)N1CCN(C(=O)c2ccncc2)CC1,122,106% (inactive),122% (inactive),88.6% (inactive),103% (inactive),13.7% (inactive),89.2,103,-3.73% (inactive),4.35% (inactive)
Cn1c(=O)[nH]c(=O)c2[nH]c(CN3CCN(C(=O)c4ccco4)CC3)nc21,98.5,80% (inactive),98.5% (inactive),90.3% (inactive),107% (inactive),13.8% (inactive),92.9,107,-1.58% (inactive),0.73% (inactive)
COc1ccccc1NC(=O)c1cc2n(n1)C(C(F)(F)F)CC(c1ccc3c(c1)OCO3)N2 (stereo not given),85,95% (inactive),85% (inactive),47.7% (inactive),73.3% (inactive),-13.8% (inactive),87.1,73.3,-4.03% (inactive),-3.33% (inactive)
COc1ccc(CNc2nc3nc(C)cc(C)n3n2)cc1OC,104,94.5% (inactive),104% (inactive),111% (inactive),108% (inactive),5.1% (inactive),103,108,-1.71% (inactive),7.21% (inactive)
Cn1c(=O)c(-c2ccccc2)nn2c3ccccc3nc12,82.5,63.5% (inactive),82.5% (inactive),90.8% (inactive),90.8% (inactive),-0.73% (inactive),91.6,90.8,-7.03% (inactive),3% (inactive)
Cc1ccc(Nc2nc(N)nc(CN3CCCCCC3)n2)cc1,79.5,73.5% (inactive),79.5% (inactive),65.7% (inactive),78.4% (inactive),-10.4% (inactive),88.8,78.4,-1.69% (inactive),2.83% (inactive)
CCN(CC)c1ccc2cc(NC(=O)CCC(=O)O)c(=O)oc2c1,89,99% (inactive),89% (inactive),81.1% (inactive),95.7% (inactive),-12.2% (inactive),108,95.7,-2.13% (inactive),-5.32% (inactive)

Compound,viability [1] [%],Her2 level [2],viability [3],viability [4],viability [5],differential viability (reversal) ([6]; H69AR cells + 2 uM doxorubicin),"viability [6, 9] [%]","viability [6, 10] [%]",inhibition [7],inhibition [8]
c1ccc(CC2CCN(c3nc4ccccc4n4nnnc34)CC2)cc1,84,86% (inactive),84% (inactive),88.6% (inactive),81.5% (inactive),8.36% (inactive),73.2,81.5,0% (inactive),1.5% (inactive)
CCc1cccc2c(=O)c(C(=O)N3CCCCCC3)c[nH]c12,104,102% (inactive),104% (inactive),98.4% (inactive),97.5% (inactive),1.41% (inactive),96.1,97.5,-2% (inactive),-6.94% (inactive)
COc1ccc(S(=O)(=O)N2CCSC2c2ccccc2)cc1 (stereo not given),82,90.5% (inactive),82% (inactive),79.9% (inactive),76.9% (inactive),-13.8% (inactive),90.7,76.9,-2.7% (inactive),-2.95% (inactive)
CCCCOc1ccc(-c2nnn(CC(=O)Nc3ncc(CC(=O)OCC)s3)n2)cc1,122,100% (inactive),122% (inactive),74.5% (inactive),84% (inactive),-4.45% (inactive),88.4,84,-7.11% (inactive),-1.59% (inactive)
CCNc1nc(NCC)n2c(SCc3nc4ccccc4c(=O)[nH]3)nnc2n1,100,112% (inactive),100% (inactive),106% (inactive),78.1% (inactive),-9.12% (inactive),87.2,78.1,-1.58% (inactive),-0.66% (inactive)
CC(C)COC(=O)C1[C@H]2C(=O)N(Cc3cccs3)C[C@]23C=C[C@H]1O3 (stereo not given in full),102,109% (inactive),102% (inactive),110% (inactive),91.1% (inactive),1.3% (inactive),89.8,91.1,-4.29% (inactive),-2.33% (inactive)
O=C(Nn1cnnc1)c1cc2c(s1)CCCC2,100,95.5% (inactive),100% (inactive),80% (inactive),102% (inactive),-2.61% (inactive),104,102,-3.42% (inactive),-4% (inactive)
N#CC1=C(N)N(c2ccccc2)C2=C(C(=O)CCC2)C1c1cccs1 (stereo not given),96.5,97.5% (inactive),96.5% (inactive),80.8% (inactive),70.3% (inactive),46.8% (inactive),23.5,70.3,-5.95% (inactive),0.83% (inactive)
COc1ccc(CCn2c(-c3ccco3)nc3nc4ccccc4nc32)cc1,108,110% (inactive),108% (inactive),62.8% (inactive),25.6% (active),-29.9% (inactive),55.4,25.6,-1.62% (inactive),1.31% (inactive)
Cc1cc(NC(=O)CCC(=O)N(CCc2ccccc2)C(C(=O)NC2CCCC2)c2ccco2)no1 (stereo not given),85.5,99% (inactive),85.5% (inactive),79.2% (inactive),99.2% (inactive),4.1% (inactive),95.1,99.2,1.47% (inactive),-2.13% (inactive)
Cc1cc(NC(=O)c2cnn3cccnc23)no1,101,108% (inactive),101% (inactive),97% (inactive),97.8% (inactive),4.21% (inactive),93.5,97.8,-0.92% (inactive),-5.65% (inactive)
COc1cc(OC)c(C2C(C#N)=C(N)OC3=C2C(=O)CC(C)(C)C3)cc1OC (stereo not given),85.5,106% (inactive),85.5% (inactive),61.9% (inactive),83.2% (inactive),-1.53% (inactive),84.7,83.2,0.91% (inactive),-9.02% (inactive)
O=C(CSc1ncnc2c1oc1ccccc12)NCc1ccco1,140,60% (inactive),140% (inactive),83.7% (inactive),76.4% (inactive),-5.7% (inactive),82.1,76.4,-6.27% (inactive),2.62% (inactive)
CN(Cc1cccs1)C(=O)CCc1ccc(S(=O)(=O)N2CCOCC2)cc1,97.5,116% (inactive),97.5% (inactive),111% (inactive),87.4% (inactive),-10.2% (inactive),97.6,87.4,-5.06% (inactive),-12.5% (inactive)
COc1cccc(NC(=O)N2CCN(C(=O)C(Cc3ccc(OC)c(OC)c3)NC(C)=O)CC2)c1 (stereo not given),97,124% (inactive),97% (inactive),91.1% (inactive),90.7% (inactive),2.21% (inactive),88.5,90.7,-4.62% (inactive),-7.5% (inactive)
